Assay results from different studies.
Each line is one published result; the experiments were not run side by side.
Target: Serine/threonine-protein kinase DCLK2 (DCLK2, Homo sapiens, UniProt Q8N568)
Residues used in one study (Q8N568 1-766): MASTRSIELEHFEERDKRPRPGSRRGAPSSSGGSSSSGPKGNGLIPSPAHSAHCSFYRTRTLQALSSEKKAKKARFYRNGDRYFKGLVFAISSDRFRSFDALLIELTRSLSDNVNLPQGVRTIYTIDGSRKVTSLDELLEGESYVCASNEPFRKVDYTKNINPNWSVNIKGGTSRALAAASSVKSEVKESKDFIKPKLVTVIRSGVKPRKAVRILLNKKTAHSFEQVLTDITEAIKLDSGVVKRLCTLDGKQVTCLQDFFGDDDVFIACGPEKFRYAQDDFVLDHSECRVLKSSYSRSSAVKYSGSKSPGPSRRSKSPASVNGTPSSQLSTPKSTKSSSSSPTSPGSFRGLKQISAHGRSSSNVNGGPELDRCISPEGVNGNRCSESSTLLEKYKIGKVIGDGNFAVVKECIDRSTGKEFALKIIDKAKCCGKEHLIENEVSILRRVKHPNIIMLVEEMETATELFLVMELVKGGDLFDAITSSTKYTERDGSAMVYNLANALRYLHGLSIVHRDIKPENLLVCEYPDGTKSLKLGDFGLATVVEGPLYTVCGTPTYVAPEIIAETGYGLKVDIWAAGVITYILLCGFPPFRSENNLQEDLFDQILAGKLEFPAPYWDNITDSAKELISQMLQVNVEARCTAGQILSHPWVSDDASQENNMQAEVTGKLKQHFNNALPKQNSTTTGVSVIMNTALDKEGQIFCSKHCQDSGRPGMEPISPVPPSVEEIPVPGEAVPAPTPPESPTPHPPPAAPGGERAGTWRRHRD

SMILES	assay	conditions	endpoint	value
C[S+]([O-])c1ccc(-c2nc(-c3ccncc3)c(-c3ccc(F)cc3)[nH]2)cc1 (stereo not shown)	cell-free assay	0.5 µM	remaining signal	99.8%
Nc1cnc(N2CCc3cc(S(=O)(=O)Nc4c(F)cc(Cl)cc4F)cc(N4CCCC4=O)c32)nc1	cell-free assay, competition with immobilised ligand	1 µM	remaining binding	100%
COc1cc(Cl)c(C(=O)N[C@@H](CN[C@H]2CC[C@@H](N)CC2)Cc2ccc(C#N)cc2)cc1-c1ccc(CN[C@H](C)c2ccc(C)cc2)o1	enzyme activity, inhibitor	1 µM	remaining activity	96%
CO[C@H]1CC[C@H](CNc2ccc(S(=O)(=O)NC(=O)c3ccc(N4CCN(CC5=C(c6ccc(Cl)cc6)CC(C)(C)CC5)CC4)cc3Oc3cnc4[nH]ccc4c3)cc2[N+](=O)[O-])CC1	cell-free assay, competition with immobilised ligand	1 µM	remaining binding	100%
Cc1ccc(Nc2nccc(N(C)c3ccc4c(C)n(C)nc4c3)n2)cc1S(N)(=O)=O	enzyme activity, inhibitor	10 µM	inhibition	-19%
CNC(=O)Nc1ccc2c(c1)[C@@]1(CC2)OC(=O)N(CC(=O)N(Cc2ccc(F)cc2)[C@@H](C)C(F)(F)F)C1=O	cell-free assay, competition with immobilised ligand	1 µM	remaining binding	89%
N#CCCc1ccc2c(c1)-c1[nH]c3ccc([N+](=O)[O-])cc3c1CC(=O)N2	cell-free assay	0.5 µM	remaining signal	104%
CC/C(=N\NC(=O)NCc1cccc(O)c1)c1ccc(O)c(C)c1O	enzyme activity, inhibitor	0.1 µM	inhibition	-8.9%
CCS(=O)(=O)c1cc2cc(C[C@@](O)(CC(C)(C)c3ccc(F)cc3C(N)=O)C(F)(F)F)[nH]c2cn1	cell-free assay, competition with immobilised ligand	1 µM	remaining binding	100%
COc1cc2ncnc(Nc3ccc(Oc4ccccc4)cc3C)c2cc1OC	enzyme activity, inhibitor	1 µM	inhibition	1%
Cn1cncc1C1=CN(c2ncnc3[nH]cnc23)CCS1	enzyme activity, inhibitor, radiometric	2 µM	inhibition	14.2%
Cc1c(NC(=O)c2cc(C(N)=O)nc3cc(F)ccc23)c(C(F)(F)F)nn1Cc1ccc(C(C)(C)C)cc1	cell-free assay, competition with immobilised ligand	1 µM	remaining binding	83%
CCN(CC)CCNC(=O)c1c(C)[nH]c(/C=C2\C(=O)Nc3ccc(F)cc32)c1C	enzyme activity, inhibitor	10 µM	inhibition	69%
Cc1sc(C(=O)NC2COC2)cc1-n1cc(NC(=O)Nc2c(F)cccc2Cl)cn1	enzyme activity, inhibitor	10 µM	remaining activity	107%
CC(C)(C)c1nc(-c2cccc(NS(=O)(=O)c3c(F)cccc3F)c2F)c(-c2ccnc(N)n2)s1	enzyme activity, inhibitor, radiometric	1 µM	remaining activity	77%
O=C(Nc1cnn(-c2csc(C(=O)NC3COC3)c2)c1)Nc1ccccc1Cl	enzyme activity, inhibitor	5 µM	remaining activity	99.9%
CNC(=O)Nc1ccc2c(c1)CC[C@@]21OC(=O)N(CC(=O)N(Cc2ccc(F)cc2)[C@@H](C)C(F)(F)F)C1=O	cell-free assay, competition with immobilised ligand	1 µM	remaining binding	70%
CNc1cccc2cc(C(=O)Nc3ccc(C(=O)O)cc3)c(=O)[nH]c12	enzyme activity, inhibitor	10 µM	inhibition	-1.4%
O=C1Nc2ccc(Cl)cc2C1=Cc1cc(Cl)c(O)c(Cl)c1	cell-free assay	0.5 µM	remaining signal	98%
Cc1cc(NC(=O)c2cccc3cc(-c4cccc5[nH]nc(N)c45)ccc23)ccc1F	enzyme activity, inhibitor	0.1 µM	activity vs control	109%
CNC(=O)c1cc(Oc2ccc(NC(=O)Nc3ccc(Cl)c(C(F)(F)F)c3)cc2)ccn1	cell-free assay	0.5 µM	remaining signal	102%
Cc1cnc(NC2CCOCC2)nc1-n1cnc(C(=O)NC(CN)c2cc(F)cc(Cl)c2)c1 (stereo not shown)	enzyme activity, inhibitor, radiometric	1 µM	remaining activity	83%
